Reference: ChEMBL document CHEMBL1133370, “N-(sulfonamido)alkyl[tetrahydro-1H-benzo[e]indol-2-yl]amines: potent antagonists of human neuropeptide Y Y5 receptor” (Bioorg Med Chem Lett, 2000)

target: T1, Neuropeptide Y receptor type 5 (Homo sapiens, UniProt Q15761); test: Binding affinity for human Neuropeptide Y receptor type 5 in HEK293 cells; assay type: cell-based
T1 sequence (Q15761 whole entry): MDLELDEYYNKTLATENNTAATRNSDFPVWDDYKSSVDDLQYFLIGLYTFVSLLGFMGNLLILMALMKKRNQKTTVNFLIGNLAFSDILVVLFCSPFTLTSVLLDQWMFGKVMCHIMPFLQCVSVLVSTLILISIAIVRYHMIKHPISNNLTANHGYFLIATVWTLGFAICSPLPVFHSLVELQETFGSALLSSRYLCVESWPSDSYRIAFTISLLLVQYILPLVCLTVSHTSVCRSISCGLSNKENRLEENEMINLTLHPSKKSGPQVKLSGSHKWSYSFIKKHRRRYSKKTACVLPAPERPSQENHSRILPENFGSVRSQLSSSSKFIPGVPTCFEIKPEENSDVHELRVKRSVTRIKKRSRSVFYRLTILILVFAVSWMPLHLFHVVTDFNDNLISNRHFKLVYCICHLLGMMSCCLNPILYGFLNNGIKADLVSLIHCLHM
Method in brief: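 Membranes from HEK293 cells stably transfected with human NPY5 cDNA, prepared in 20 mM HEPES buffer with NaCl, 0.22 mM KH2PO4, 1.3 mM CaCl2, 0.8 mM MgSO4, pH 7.4. Centrifuged, washed, membrane radioactivity gamma-counted. Non-specific binding with 300 nM NPY. IC50 is 50% inhibition of specific binding, averaged over ≥2 experiments.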

Compared with `COc1ccc2c(c1)CCC1N=C(NC(C)=O)CC21` (stereo not drawn), `COc1ccc2c(c1)CCC1N=C(NC(=O)[C@H]3CC[C@H](CNS(=O)(=O)c4ccccc4)CC3)CC21` (stereo partly drawn) is lower in IC50: greater than 1000 nM for the first, 91 nM for the second. The second is the more potent here.

Compared with `COc1ccc2c(c1)CCC1N=C(NC(=O)[C@H]3CC[C@H](CNS(=O)(=O)c4ccccc4F)CC3)CC21` (stereo partly drawn), `COc1ccc2c(c1)CCC1N=C(NC[C@H]3CC[C@H](CNS(=O)(=O)c4ccccc4F)CC3)CC21` (stereo partly drawn) is 3.5-fold lower in IC50: 121 nM for the first, 35 nM for the second. The second is the more potent here.

`COc1ccc2c(c1)CCC1N=C(NC[C@H]3CC[C@H](CNS(=O)(=O)c4ccccc4)CC3)CC21` (stereo partly drawn) and `O=S(=O)(NC[C@H]1CC[C@H](CNC2=NC3CCc4cc(Cl)ccc4C3C2)CC1)c1ccccc1` (stereo partly drawn) are within 1.5-fold of each other in IC50: 57 nM for the first, 54 nM for the second.

Compared with `O=S(=O)(NC[C@H]1CC[C@H](CNC2=NC3CCc4cc(O)ccc4C3C2)CC1)c1ccccc1` (stereo partly drawn), `O=S(=O)(NC[C@H]1CC[C@H](CNC2=NC3CCc4ccccc4C3C2)CC1)c1ccccc1` (stereo partly drawn) is 39-fold higher in IC50: 1 nM for the first, 39 nM for the second. The first is the more potent here.

First: N[C@@H](CCCCNS(=O)(=O)c1ccccc1F)C(=O)NC1=NC2CCc3cc(F)ccc3C2C1 (stereo partly drawn)
Second: O=C(NC1=NC2CCc3cc(Cl)ccc3C2C1)[C@H]1CC[C@H](CNS(=O)(=O)c2ccccc2)CC1 (stereo partly drawn)
The IC50 of the first is 1.8-fold higher: 202 nM for the first, 111 nM for the second.

First: O=C(NC1=NC2CCc3cc(O)ccc3C2C1)[C@H]1CC[C@H](CNS(=O)(=O)c2ccccc2)CC1 (stereo partly drawn)
Second: O=C(NC1=NC2CCc3ccccc3C2C1)[C@H]1CC[C@H](CNS(=O)(=O)c2ccccc2)CC1 (stereo partly drawn)
The IC50 of the first is 6.7-fold lower: 9 nM for the first, 60 nM for the second.

Work on `COc1ccc2c(c1)CCC(NCCc1ccc(OC)c(OC)c1)C2Cc1ccccc1` (stereo not drawn) yielded an IC50 of roughly 1000 nM.
